Screening data: PubChem BioAssay, several laboratories
Hsp70 activator = Hsp70 transcriptional activators, primary screen, cell-based, HeLa, Hsp70 promoter luciferase, luminescence, 10 µM; activation, % at 10 µM; AID 1203, 2008; actives 0.04% (n = 200,000); HeLa Hsp70 promoter luciferase reporter; scaled: vehicle 0, proteasome-inhibitor control 100%;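 active = activation above the mean across all tested compounds plus 3 SD, cutoff set per campaign, cut at about 5.5% in these data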;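 note: 100% = MG132 at 30 µM as the positive control and 0% = DMSO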
Wee1 degr inh = Wee1 degradation inhibitors, primary screen, cell-based, HeLa, Wee1K328M-luciferase, luminescence | reporter increase, % at 5 µM | Wee1-like protein kinase (Homo sapiens), P30291 | actives 1.2% (n = 220,000) | AID 1321, 2008 | HeLa Luc-Wee1K328M stability; 100% = proteasome inhibitor MG132 effect;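 active = activation above the mean of all tested compounds plus 3 SD, set per screening run, cut at about 8.8% in these data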;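 note: cells exposed to compound for 20 h before luminescence read; 0% = DMSO alone and 100% = MG132 at 30 µM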
Target sequence (P30291 whole entry K328M): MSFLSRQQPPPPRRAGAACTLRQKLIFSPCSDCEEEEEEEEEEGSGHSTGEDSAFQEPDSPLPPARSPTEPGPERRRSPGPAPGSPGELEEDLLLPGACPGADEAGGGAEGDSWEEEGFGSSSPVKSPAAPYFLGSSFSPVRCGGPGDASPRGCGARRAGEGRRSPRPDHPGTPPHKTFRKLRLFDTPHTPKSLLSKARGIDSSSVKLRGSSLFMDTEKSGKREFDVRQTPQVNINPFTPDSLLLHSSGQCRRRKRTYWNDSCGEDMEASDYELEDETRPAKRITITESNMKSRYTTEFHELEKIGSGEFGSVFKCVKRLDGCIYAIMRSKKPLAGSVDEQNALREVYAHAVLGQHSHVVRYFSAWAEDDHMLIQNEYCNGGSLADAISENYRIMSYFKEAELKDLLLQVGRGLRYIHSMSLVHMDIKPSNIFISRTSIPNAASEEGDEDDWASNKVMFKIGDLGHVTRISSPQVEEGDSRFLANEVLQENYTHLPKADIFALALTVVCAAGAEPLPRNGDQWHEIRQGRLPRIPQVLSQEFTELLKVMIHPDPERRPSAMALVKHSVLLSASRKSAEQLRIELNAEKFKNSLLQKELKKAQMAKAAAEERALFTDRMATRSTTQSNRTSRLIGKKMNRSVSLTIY
Mdm2 ligase inh = MDM2-luciferase reporter signal enhancers, primary screen, MDM2 E3 ligase inhibitor project, cell-based, luminescence, 1536-well. signal enhancement, % at 5 µM. E3 ubiquitin-protein ligase Mdm2 (Homo sapiens), Q00987. cell-based MDM2 ubiquitination luciferase reporter, 2 h; 0 = plate control, 100 = twice control, blank-subtracted. actives 0.11% (n = 210,000);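 active = signal enhancement of 30% or more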;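 note: luminescence tracks abundance of the self-degrading MDM2-luciferase fusion protein; higher signal means inhibition of MDM2 E3 ligase activity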
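Test system: mammalian cells stably expressing self-ubiquitinating, self-degrading MDM2 E3–luciferase fusion; Amount: 2000 cells in each well; Medium: DMEM; Schedule: 4 h settle plus 2 h compound, 37 °C; Technique: SteadyLite luciferase luminescence after 15 min room-temperature reagent incubation; Benchmarks: plate control and blank wells.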
Pf gametocyte = late stage P. falciparum gametocyte viability inhibitors, primary screen, ATP luminescence, HTS. P. falciparum stage V gametocytes, 24 h. inhibition, % at 10.9 µM. actives 0.065% (n = 150,000);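 active = inhibition above the mean plus 3 SD of compounds within the control limits, set per campaign, cut at about 38% in these data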;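 note: 0% = DMSO wells and 100% = medium only without gametocytes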
* hit, by the source's call; / = no result given. An excerpt weighted towards active compounds, which were near 1.3% of everything screened.

SMILES | Hsp70 activator | Wee1 degr inh | Mdm2 ligase inh | Pf gametocyte
CCOC(=O)/C(=N/Nc1ccc(Cl)cc1)Sc1nnnn1-c1ccc(C)cc1 | 0 | 11* | / | 4
CC(=O)c1cccc(NC(=O)c2nc(-c3ccccc3)oc2C)c1 | 0 | 4 | 0 | /
S=c1[nH]nc(-c2cccnc2)n1/N=C/C=C/c1ccccc1 | 0 | 1 | -7 | /
Cc1cc(NC(=O)c2cc3cccc([N+](=O)[O-])c3[nH]2)ccc1F | / | 17* | -10 | -1
Cc1ccc(C(=O)CN(Cc2ccccc2)C2=NCCS2)cc1 | 0 | 10* | -10 | 2
CC(Oc1ccccc1F)C(=O)Nc1ccc2ccccc2c1 (centres undefined) | 0 | 9.3* | -3 | 0
O=C(c1ccc(S(=O)(=O)NCC2CCCO2)cc1)N1CCN(c2cccc(Cl)c2)CC1 (centres undefined) | 0 | 0 | -9 | 12
CNC(=O)CCCc1nc(-c2ccccc2Cl)no1 | 0 | 0 | -23 | /
C/C(=N/OC(=O)c1ccc(C(F)(F)F)cc1)c1oc(C)nc1C | / | 3 | -4 | -22
FC(F)(F)c1nnc2ccc(NCc3ccccc3)nn12 | 0 | 0 | -6 | 9
O=C(NN1C(=O)c2ccccc2C1=O)C1C2CCCCC21 (centres undefined) | 0 | 1 | / | -15
COc1ccccc1-c1cc(C(=O)N2CCCc3ccccc32)no1 | 0 | 9.8* | -20 | 3
COC(=O)C1=C(N)Oc2cc(C)n(Cc3cccnc3)c(=O)c2C1c1cccc(OC)c1OC (centres undefined) | 0 | 9.2* | -11 | /
COc1ccc(CCC(=O)Nc2ccc(C)c([N+](=O)[O-])c2)cc1 | 0 | -3 | -15 | 14
COc1ncccc1-c1nnn(-c2ccc(Cl)nc2)n1 | 0 | 9.7* | / | /
Cc1cc(C(=O)OCC(=O)c2cccc([N+](=O)[O-])c2)c2ccccc2n1 | 0 | 9.5* | -9 | 3
Oc1c(Cl)cc(Cl)cc1C=Nc1cc(C(F)(F)F)ccc1N1CCc2ccccc2C1 | / | 1 | -26 | /
O=C(NC(=S)Nc1ccc(CN2CCOCC2)cc1)c1ccco1 | / | 10* | -16 | -2
COc1ccc(-c2csc(-c3ccc(C(=O)O)cc3)n2)cc1 | 0 | 10* | -20 | 13
N#C/C(=C\c1ccc(OCc2cccc(C(=O)O)c2)cc1)C(=O)NCc1ccco1 | / | 9.2* | -22 | -11
O=C(c1ccccc1)c1cnc(-c2ccc(Cl)cc2)s1 | 1 | -1 | -70 | 16
Cc1ccsc1C(=O)NNC(=O)C1C2C=CC(C2)C1C(=O)O (centres undefined) | 0 | 10* | 18 | -33
C[C@H]1COC(=O)[C@H](CC(=O)OC(C)(C)C)C/C=C\C[C@@H](CC(=O)N[C@@H](CO)Cc2ccccc2)C(=O)N1 | / | / | / | -5
Cn1c(COc2ccccc2Br)nc2ccccc21 | / | / | / | -8
CNNC(=S)NC1CC2CC1C1C=CCC21 (centres undefined) | / | 1 | -20 | -24
SMILES | Hsp70 activator | Wee1 degr inh | Mdm2 ligase inh | Pf gametocyte
Cc1cc(C(F)(F)F)nc2c(Cl)c(C(C)(C)C)nn12 | / | -3 | -8 | -2
O=C(O)CN1C(=O)NC2(CCOc3ccccc32)C1=O (centres undefined) | / | 9.8* | / | 7
N#CCSc1nc2ccccc2o1 | / | -2 | 1 | -3
CC(=O)Nc1ccc(S(=O)(=O)N(C)CC(=O)OCC(=O)N2CCc3ccccc32)cc1 | 0 | -3 | 47* | /
CCC(C)NC(=O)CC(NS(=O)(=O)c1ccc(NC(C)=O)cc1)C(C)C (centres undefined) | 0 | 9.8* | -10 | 9
CCOC(=O)C1CCN(C/C=C/c2ccccc2[N+](=O)[O-])CC1 | / | / | / | 20
COc1ccc(NC(=O)c2cc(F)c(F)cc2Cl)cc1Cl | / | 9.1* | -1 | -2
Nc1cc(S(=O)(=O)Nc2ccc(Br)cc2)ccc1Cl | / | 9.4* | 0 | 18
O=C1OCC2=C1C(c1ccc(F)cc1)CC(=O)N2c1ccc(F)cc1 (centres undefined) | 0 | -1 | -12 | /
O=C1c2ccccc2C(=O)N1CCC#Cc1ccc2cc(CCO)oc(=O)c2c1 | / | / | / | 18
CC(=O)c1nnn(-c2c(F)cccc2F)c1C | / | 2 | -5 | 18
CCc1ccc(N(C(=O)Cc2cccs2)C(C(=O)NC2CCCCC2)c2cn(C)nc2C)cc1 (centres undefined) | 0 | 2 | -7 | 13
